Test results taken from ChEMBL document CHEMBL1817648, “Synthesis and in vitro antibacterial activity of a series of novel gatifloxacin derivatives” (Eur J Med Chem, 2011).
Converted amounts (≈) assume the structure as drawn.

How the values were obtained:
[1] = Cytotoxicity against african green monkey Vero cells after 72 hrs by MTT assay; type: cell-based; details: chlorocebus sabaeus
Outline: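 Vero cells were kept in Minimum Essential Medium with Earle's salts plus 10% fetal bovine serum at 37 °C under 5% CO₂. Cells were seeded at 1 × 10⁴ per well and allowed to recover 24 h. Medium was then replaced with assay medium containing compound or no drug, and cells were exposed for 72 h. CC₅₀ is the 50% cellular cytotoxic concentration.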

[2] = tested on: Staphylococcus epidermidis; experiment: Antibacterial activity against methicillin-resistant Staphylococcus epidermidis 09-4 after 18 to 24 hrs by NCCLS M100-S11 two fold serial dilution method; type: functional
Outline: (§1)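 Two-fold serial dilution in agar medium. MIC read as the lowest concentration giving complete inhibition of bacterial growth after incubation at 35 °C for 18–24 h.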

Klebsiella pneumoniae [3] = experiment: Antibacterial activity against Klebsiella pneumoniae 09-22 after 18 to 24 hrs by NCCLS M100-S11 two fold serial dilution method; type: functional
Staphylococcus aureus [4] = experiment: Antibacterial activity against methicillin-sensitive Staphylococcus aureus 08-1 after 18 to 24 hrs by NCCLS M100-S11 two fold serial dilution method; type: functional
Staphylococcus aureus [5] = experiment: Antibacterial activity against Staphylococcus aureus ATCC 25923 after 18 to 24 hrs by NCCLS M100-S11 two fold serial dilution method; type: functional; details: ATCC25923
Enterococcus faecium [6] = experiment: Antibacterial activity against Enterococcus faecium 08-2 after 18 to 24 hrs by NCCLS M100-S11 two fold serial dilution method; type: functional
Pseudomonas aeruginosa [7] = experiment: Antibacterial activity against Pseudomonas aeruginosa 09-33 after 18 to 24 hrs by NCCLS M100-S11 two fold serial dilution method; type: functional
[8] = tested on: Staphylococcus epidermidis; experiment: Antibacterial activity against methicillin-sensitive Staphylococcus epidermidis 09-6 after 18 to 24 hrs by NCCLS M100-S11 two fold serial dilution method; type: functional; outline: as §1
Pseudomonas aeruginosa [9] = experiment: Antibacterial activity against Pseudomonas aeruginosa ATCC 27853 after 18 to 24 hrs by NCCLS M100-S11 two fold serial dilution method; type: functional
Pseudomonas aeruginosa [10] = experiment: Antibacterial activity against Pseudomonas aeruginosa 09-32 after 18 to 24 hrs by NCCLS M100-S11 two fold serial dilution method; type: functional
Staphylococcus aureus [11] = experiment: Antibacterial activity against methicillin-resistant Staphylococcus aureus 08-1 after 18 to 24 hrs by NCCLS M100-S11 two fold serial dilution method; type: functional; outline: as §1
Escherichia coli [12] = experiment: Antibacterial activity against Escherichia coli 08-22 after 18 to 24 hrs by NCCLS M100-S11 two fold serial dilution method; type: functional
Escherichia coli [13] = experiment: Antibacterial activity against Escherichia coli 08-21 after 18 to 24 hrs by NCCLS M100-S11 two fold serial dilution method; type: functional
Streptococcus pneumoniae [14] = experiment: Antibacterial activity against Streptococcus pneumoniae 08-2 after 18 to 24 hrs by NCCLS M100-S11 two fold serial dilution method; type: functional
Enterococcus faecalis [15] = experiment: Antibacterial activity against Enterococcus faecalis 08-12 after 18 to 24 hrs by NCCLS M100-S11 two fold serial dilution method; type: functional
Klebsiella pneumoniae [16] = experiment: Antibacterial activity against Klebsiella pneumoniae 09-23 after 18 to 24 hrs by NCCLS M100-S11 two fold serial dilution method; type: functional
Escherichia coli [17] = experiment: Antibacterial activity against Escherichia coli ATCC 25922 after 18 to 24 hrs by NCCLS M100-S11 two fold serial dilution method; type: functional; details: ATCC25922
Enterococcus faecalis [18] = experiment: Antibacterial activity against Enterococcus faecalis 08-10 after 18 to 24 hrs by NCCLS M100-S11 two fold serial dilution method; type: functional
Enterococcus faecium [19] = experiment: Antibacterial activity against Enterococcus faecium 08-7 after 18 to 24 hrs by NCCLS M100-S11 two fold serial dilution method; type: functional
[20] = tested on: Staphylococcus epidermidis; experiment: Antibacterial activity against methicillin-sensitive Staphylococcus epidermidis 09-3 after 18 to 24 hrs by NCCLS M100-S11 two fold serial dilution method; type: functional; outline: as §1
Streptococcus pneumoniae [21] = experiment: Antibacterial activity against Streptococcus pneumoniae 08-4 after 18 to 24 hrs by NCCLS M100-S11 two fold serial dilution method; type: functional
Pseudomonas aeruginosa [22] = experiment: Antibacterial activity against Pseudomonas aeruginosa 09-34 after 18 to 24 hrs by NCCLS M100-S11 two fold serial dilution method; type: functional

| Structure (SMILES) | MIC [2] | MIC (Klebsiella pneumoniae [3]) | MIC (Staphylococcus aureus [4]) | MIC (Staphylococcus aureus [5]) | MIC (Enterococcus faecium [6]) | MIC (Pseudomonas aeruginosa [7]) | MIC [8] | MIC (Pseudomonas aeruginosa [9]) | MIC (Pseudomonas aeruginosa [10]) | MIC (Staphylococcus aureus [11]) | MIC (Escherichia coli [12]) | MIC (Escherichia coli [13]) | MIC (Streptococcus pneumoniae [14]) | MIC (Enterococcus faecalis [15]) | MIC (Klebsiella pneumoniae [16]) | MIC (Escherichia coli [17]) | MIC (Enterococcus faecalis [18]) | MIC (Enterococcus faecium [19]) | MIC [20] | MIC (Streptococcus pneumoniae [21]) | other results |
| --- | --- | --- | --- | --- | --- | --- | --- | --- | --- | --- | --- | --- | --- | --- | --- | --- | --- | --- | --- | --- | --- |
| COc1c(N2CCN(C/C(C)=N/NC(=O)c3ccncc3)C(C)C2)c(F)cc2c(=O)c(C(=O)O)cn(C3CC3)c12 (stereo not given) | 2 µg/mL (≈ 3.63 µM) | 16 µg/mL (≈ 29.1 µM) | 2 µg/mL (≈ 3.63 µM) | 2 µg/mL (≈ 3.63 µM) | 64 µg/mL (≈ 116 µM) | 128 µg/mL (≈ 232 µM) | 0.25 µg/mL (≈ 0.454 µM) | 4 µg/mL (≈ 7.26 µM) | 4 µg/mL (≈ 7.26 µM) | 32 µg/mL (≈ 58.1 µM) | 64 µg/mL (≈ 116 µM) | 128 µg/mL (≈ 232 µM) | 32 µg/mL (≈ 58.1 µM) | 128 µg/mL (≈ 232 µM) | 32 µg/mL (≈ 58.1 µM) | 16 µg/mL (≈ 29.1 µM) | 128 µg/mL (≈ 232 µM) | 64 µg/mL (≈ 116 µM) | 0.25 µg/mL (≈ 0.454 µM) | 4 µg/mL (≈ 7.26 µM) | CC50 at 72 h [1]: 250 µg/mL (≈ 454 µM); MIC (Pseudomonas aeruginosa [22]): 32 µg/mL (≈ 58.1 µM) |
| COc1c(N2CCN(C/C(C)=N/NC(C)=O)C(C)C2)c(F)cc2c(=O)c(C(=O)O)cn(C3CC3)c12 (stereo not given) | 0.25 µg/mL (≈ 0.513 µM) | 0.25 µg/mL (≈ 0.513 µM) | 0.25 µg/mL (≈ 0.513 µM) | 0.25 µg/mL (≈ 0.513 µM) | 16 µg/mL (≈ 32.8 µM) | 64 µg/mL (≈ 131 µM) | 0.25 µg/mL (≈ 0.513 µM) | 4 µg/mL (≈ 8.2 µM) | 0.25 µg/mL (≈ 0.513 µM) | 0.25 µg/mL (≈ 0.513 µM) | 16 µg/mL (≈ 32.8 µM) | 16 µg/mL (≈ 32.8 µM) | 8 µg/mL (≈ 16.4 µM) | 16 µg/mL (≈ 32.8 µM) | 4 µg/mL (≈ 8.2 µM) | 8 µg/mL (≈ 16.4 µM) | 16 µg/mL (≈ 32.8 µM) | 16 µg/mL (≈ 32.8 µM) | 0.25 µg/mL (≈ 0.513 µM) | 0.25 µg/mL (≈ 0.513 µM) | CC50 at 72 h [1]: 707 µg/mL (≈ 1450 µM); MIC (Pseudomonas aeruginosa [22]): 2 µg/mL (≈ 4.1 µM) |
| CCOC(=O)CN1CCN(c2c(F)cc3c(=O)c(C(=O)O)cn(C4CC4)c3c2OC)CC1C (stereo not given) | 4 µg/mL (≈ 8.67 µM) | > 128 µg/mL | 4 µg/mL (≈ 8.67 µM) | 4 µg/mL (≈ 8.67 µM) | > 128 µg/mL | > 128 µg/mL | 4 µg/mL (≈ 8.67 µM) | 128 µg/mL (≈ 277 µM) | > 128 µg/mL | > 128 µg/mL | > 128 µg/mL | > 128 µg/mL | > 128 µg/mL | > 128 µg/mL | > 128 µg/mL | 128 µg/mL (≈ 277 µM) | > 128 µg/mL | > 128 µg/mL | 4 µg/mL (≈ 8.67 µM) | 4 µg/mL (≈ 8.67 µM) | CC50 at 72 h [1]: 1000 µg/mL (≈ 2170 µM); MIC (Pseudomonas aeruginosa [22]): > 128 µg/mL |
| COc1c(N2CCN(C/C(C)=N/Nc3ccccc3)C(C)C2)c(F)cc2c(=O)c(C(=O)O)cn(C3CC3)c12 (stereo not given) | 0.25 µg/mL (≈ 0.479 µM) | 0.25 µg/mL (≈ 0.479 µM) | 0.125 µg/mL (≈ 0.24 µM) | 0.125 µg/mL (≈ 0.24 µM) | 4 µg/mL (≈ 7.67 µM) | 4 µg/mL (≈ 7.67 µM) | 0.25 µg/mL (≈ 0.479 µM) | 2 µg/mL (≈ 3.83 µM) | 0.25 µg/mL (≈ 0.479 µM) | 0.125 µg/mL (≈ 0.24 µM) | 0.25 µg/mL (≈ 0.479 µM) | 4 µg/mL (≈ 7.67 µM) | 0.25 µg/mL (≈ 0.479 µM) | 4 µg/mL (≈ 7.67 µM) | 0.125 µg/mL (≈ 0.24 µM) | 0.5 µg/mL (≈ 0.959 µM) | 4 µg/mL (≈ 7.67 µM) | 4 µg/mL (≈ 7.67 µM) | 0.25 µg/mL (≈ 0.479 µM) | 0.25 µg/mL (≈ 0.479 µM) | CC50 at 72 h [1]: 11.1 µg/mL (≈ 21.2 µM); MIC (Pseudomonas aeruginosa [22]): 0.25 µg/mL (≈ 0.479 µM) |
| CCOC(=O)CCN1CCN(c2c(F)cc3c(=O)c(C(=O)O)cn(C4CC4)c3c2OC)CC1C (stereo not given) | > 128 µg/mL | > 128 µg/mL | > 128 µg/mL | 128 µg/mL (≈ 269 µM) | > 128 µg/mL | > 128 µg/mL | > 128 µg/mL | 128 µg/mL (≈ 269 µM) | > 128 µg/mL |  | > 128 µg/mL | > 128 µg/mL | > 128 µg/mL | > 128 µg/mL | > 128 µg/mL | 128 µg/mL (≈ 269 µM) | > 128 µg/mL | > 128 µg/mL | > 128 µg/mL | > 128 µg/mL | MIC (Pseudomonas aeruginosa [22]): > 128 µg/mL |
| C[C@H]1COc2c(N3CCN(C)CC3)c(F)cc3c(=O)c(C(=O)O)cn1c23.C[C@H]1COc2c(N3CCN(C)CC3)c(F)cc3c(=O)c(C(=O)O)cn1c23.O [LEVOFLOXACIN] | 0.5 µg/mL | 16 µg/mL | 0.25 µg/mL | 0.25 µg/mL | 4 µg/mL | 8 µg/mL | 2 µg/mL |  | 16 µg/mL | 0.06 µg/mL | 4 µg/mL | 8 µg/mL |  | 8 µg/mL | 8 µg/mL | 2 µg/mL | 8 µg/mL | 8 µg/mL | 0.06 µg/mL |  |  |
